eIF4H inh – inhibitors of RNA binding by human eIF4H; Q15056; eIF4H fluorescence polarization binding assay; inhibition, % at 35 µM; 290,000 tested, 0.94% active; AID 2012;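 note: calls also rest on retests at 20 µM and on dose response follow-up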
TCR-CD3 inh – inhibitors of human TCR-CD3 interaction | inhibition, % at 9.4 µM | TAMRA-labeled TCR probe fluorescence, biochemical | 360,000 tested, 0.37% active | AID 651800; in the data active = inhibition above about 19%;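 note: recombinant mutant TCR 2C K166C tagged with TAMRA read by polarization; 0% = receptor in buffer alone and 100% = receptor with positive control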
RBBP9 inhibitor – blocks human serine hydrolase RBBP9. O75884. recombinant RBBP9, FP-Rh probe fluorescence polarization. inhibition, % at 7.94 µM. 220,000 tested, 0.2% active. AID 1515;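 active = inhibition above the campaign mean of all tested compounds plus 3 SD, cut at about 14% in these data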;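 note: plate controls were DMSO wells with RBBP9 for no effect and wells lacking RBBP9 protein for full effect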
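Controls: DMSO-treated enzyme wells and wells lacking RBBP9 | Material: RBBP9 protein | Technique: Fluorescence polarization | Replication: Single well per compound, no replicates | Buffer or medium: Tris-NaCl-Pluronic buffer, pH 8.0 | Timing: 30 min compound preincubation, 45 min probe labeling, 25 °C | Read-out basis: Percent inhibition from mP, scaled between DMSO and no-protein wells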
MLLE-PAM2 inh – blocks PAM2 peptide binding to the PABP1 MLLE domain; inhibition, % at 20 µM; 360,000 tested, 0.36% active; GST-MLLE / FITC-PAM2 fluorescence polarization; in the data active = inhibition above about 35%, passing the limit was not always enough;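 note: plate controls were DMSO wells with GST-MLLE for no effect and wells lacking GST-MLLE protein for full effect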
Target sequence (P11940 whole entry, looked up, the tested form may be a part): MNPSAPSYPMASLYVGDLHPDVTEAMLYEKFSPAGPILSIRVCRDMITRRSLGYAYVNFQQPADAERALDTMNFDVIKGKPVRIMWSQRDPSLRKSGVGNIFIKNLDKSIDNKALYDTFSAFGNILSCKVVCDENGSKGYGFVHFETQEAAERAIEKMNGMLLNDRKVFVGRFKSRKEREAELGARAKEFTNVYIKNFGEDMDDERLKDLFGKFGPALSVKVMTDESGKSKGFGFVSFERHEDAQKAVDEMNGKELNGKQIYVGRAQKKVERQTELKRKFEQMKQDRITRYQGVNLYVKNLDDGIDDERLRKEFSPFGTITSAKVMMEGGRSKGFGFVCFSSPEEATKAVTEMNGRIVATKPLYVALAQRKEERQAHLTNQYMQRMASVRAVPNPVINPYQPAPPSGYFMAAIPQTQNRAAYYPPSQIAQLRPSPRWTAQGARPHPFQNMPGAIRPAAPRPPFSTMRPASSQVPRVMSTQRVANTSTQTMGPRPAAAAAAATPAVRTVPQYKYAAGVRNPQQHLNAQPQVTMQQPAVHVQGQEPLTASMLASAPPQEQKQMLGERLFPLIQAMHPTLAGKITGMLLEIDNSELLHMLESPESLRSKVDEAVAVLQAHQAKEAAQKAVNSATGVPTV
PABP polyA inh – PABP-poly(A) binding inhibition; P11940; 290,000 tested, 1% active; AID 2014; calls only at 35 µM; PABP-poly(A) RNA binding, fluorescence polarization;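 note: calls also rest on retests at 20 µM and on dose response follow-up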
BSA probe FL – BSA probe counter-screen for TCR-CD3 inhibitors. shares compounds with TCR-CD3 inh. TAMRA-labeled BSA probe fluorescence counterscreen. inhibition, % at 9.4 µM. 1,200 tested, 10% active; in the data active = inhibition above about 23%;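 note: 0% = buffer low control and 100% = reference high control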
TCR-CD3 inh conf – confirmation of human TCR-CD3 interaction inhibitors; shares compounds with TCR-CD3 inh; inhibition, % at 9.4 µM; TAMRA-labeled TCR probe fluorescence binding assay; 1,200 tested, 48% active; in the data active = inhibition above about 19%
* marks the source's active call; other numbers are inactive results; i = inactive; ? = inconclusive; · = no result given; + = active, no number. In the library only some 1.6% were active in any assay of this set; here they are far more common. Unless noted, the rule behind the calls is not given here.

SMILES	eIF4H inh	TCR-CD3 inh	RBBP9 inhibitor	MLLE-PAM2 inh	PABP polyA inh	BSA probe FL	TCR-CD3 inh conf
C/C(=N\NC(=O)c1ccccc1O)C1CC1	-0.4	25.4*	·	-0.1	i	40.9*	23.1*
Cc1cc(C(=O)CSc2nnc(N)s2)c(C)n1Cc1ccco1	36.2	0.8	-15.9	-8.4	i	·	·
COC(=O)[C@]12C[C@H](CC(=O)NCCC(C)C)C(=O)N(Cc3ccccc3)C1=C[C@H](C1CCCC1)O[C@@H]2C	·	-1.7	·	·	·	·	·
COC(=O)c1ccc(NC(=S)NC(=O)C2CCC2)cc1	-0.5	-4.8	·	26.4	i	·	·
COc1ccc(/C=C/C(=O)NC(=S)NNC(=O)c2cccnc2)cc1OC	13.5	27.4*	-8.9	-2.2	i	-7.4	17.6
C=CCN1[C@@H](C)[C@@H](c2ccccc2)Oc2c(Cl)cccc2S1(=O)=O	·	-6.5	·	·	·	·	·
CCOc1ccc(NS(=O)(=O)c2ccc(N)cc2)cc1	2.4	-8.5	-3.4	-4.0	i	·	·
O=c1[nH]c(C(Cl)Cl)nc2sc3c(c12)CCN(Cc1ccccc1)C3	78.1*	25.1*	-0.5	10.9	+	-4.3	14.7
CC(=O)c1nc(N2C(=O)CC(Cc3ccc(C)cc3)C2=O)sc1C (stereo not given)	-5.4	55.6*	-6.0	-12.1	i	-2.3	3.6
Cc1cc2ccccc2n1CCNC(=O)C(C)(C)C	7.9	10.5	·	18.5	i	·	·
O=C(O)c1cc(Br)ccc1NN=C1CCCCC1	7.5	-5.5	-5.2	22.2	i	·	·
CCOC(=O)C(=CN=C(N)Nc1nc2ccccc2o1)C(=O)OCC	12.4	3.6	-11.9	8.6	i	·	·
NC(=O)c1ncn([C@@H]2O[C@H](C(=O)N[C@H](Cc3c[nH]c4ccccc34)C(=O)N3CCN(C(=O)N4CCCCC4)CC3)[C@@H](O)[C@H]2O)n1	·	3.0	·	·	·	·	·
CCCc1nnc(NC(=O)CS(=O)(=O)c2ccccc2)s1	-6.6	29.6*	·	19.4	i	-1.3	1.4
Cc1ccc(CN(C)C[C@H]2OCc3cnnn3CCCC(=O)N([C@H](C)CO)C[C@@H]2C)cc1	·	2.4	·	·	·	·	·
Cc1cc(NC(=S)Nc2cccnc2)ccc1Br	-6.3	-5.0	-10.4	34.5	i	·	·
CCCCCCCCN1C(=O)[C@@H](CC(=O)NCCC(C)C)C[C@@]2(C(=O)OC)C1=C[C@H](C1CCCC1)O[C@@H]2C	·	4.9	·	·	·	·	·
O=c1[nH]c2ccccc2nc1/C=C/c1ccccc1	43.5	10.7	4.0	-14.1	i	·	·
CC(C)C[C@H]1CNC(=O)C(=O)N1C[C@@H]1CCCN1C[C@H](Cc1ccccc1)N1C[C@H](CC(C)C)N(CC2CCCCC2)C(=O)C1=O	·	-3.4	·	·	·	·	·
O=S(=O)(O)c1cc(O)c(N=Nc2ccc(O)cc2O)c2ccccc12	·	150.3*	·	37.5	·	171.4*	129.6*
CCOc1ccc(C(=S)N2CCOCC2)cc1OC	-0.3	-1.6	1.7	21.3	i	·	·
N#CCC(=O)Nc1ccc(C(=O)OCC(=O)NC2CCCc3ccccc32)cc1 (stereo not given)	·	19.6*	·	-11.4	·	6.4	2.3
CN1CCN(C(=O)c2cc3c(c(-c4cccc(-c5cccnc5)c4)n2)[C@@H](CCO)N(C(=O)CC2CC2)C3)CC1	·	25.1*	·	·	·	0.9	0.4
COc1ccc(N2C(=O)C3CCCN3C2=S)cc1 (stereo not given)	-10.2	20.1*	·	19.4	i	5.2	12.5
C[C@@H]1CN([C@@H](C)CO)C(=O)CCCn2nncc2CO[C@H]1CN(C)CC1CC1	·	-6.2	·	·	·	·	·
SMILES	eIF4H inh	TCR-CD3 inh	RBBP9 inhibitor	MLLE-PAM2 inh	PABP polyA inh	BSA probe FL	TCR-CD3 inh conf
CC(C)(C)C(=O)Nc1ccc(C(=O)N/N=C/c2ccccc2OC(=O)c2ccccc2)cc1	-7.5	3.9	-26.2	-3.5	i	·	·
[O-][n+]1ccccc1C(O)CSc1ccccc1 (stereo not given)	·	5.0	·	·	·	·	·
COc1cc(OC)cc(C(=O)NNC(=S)NC(=O)c2cccnc2)c1	-1.0	23.5*	·	1.6	i	-2.6	19.7*
Cc1ccc2nc(-c3cccc(Cl)c3)c(Cc3ccccc3C(F)(F)F)n2c1	·	-1.4	·	·	·	·	·
COc1ccc2ccccc2c1C(O)c1nccn1C (stereo not given)	?	78.8*	2.4	195.6	?	6.3	3.0
COC(=O)c1cc2c(c3c4cc(C)ccc4n(S(=O)(=O)c4ccc(OC)cc4)c13)C(=O)N(Cc1ccccc1)C2	·	-2.1	·	·	·	·	·
COc1ccc(C(=O)NC(=S)NNC(=O)c2cccnc2)cc1	14.4	24.5*	·	9.1	i	-0.9	18.4
COCCCn1c(=N)c(C(N)=S)cc2c(=O)n3cccc(C)c3nc21	·	27.8*	·	21.8	·	-3.9	11.6
COc1cccc2c(=O)n(CC(=O)Nc3ccc(F)cc3)ccc12	-10.5	7.0	-9.8	0.3	i	·	·
CCOc1cc(/C=N\NC(=O)c2ccc(NC(=O)C(C)(C)C)cc2)ccc1OC(=O)c1cccc(C)c1	-0.3	62.1*	-6.2	-3.7	i	36.0*	82.3*
COc1cc(OC)c2c(c1O)OC(c1ccccc1)CC2=O (stereo not given)	·	38.7*	-2.2	-4.2	·	-6.2	18.9*
CC(C)=CCc1c(O)ccc2c1OC(c1ccc(O)c(O)c1)CC2=O (stereo not given)	9.3	-0.9	-20.1	-19.4	i	·	·
Cc1cc2nc3ccc(N(C)C)cc3nc2cc1N	·	93.0*	·	36.8	·	48.3*	72.3*
FC(F)(F)c1cccc(NC(=S)NCc2ccccn2)c1	-5.8	3.9	5.5	21.2	i	·	·
CCOC(=O)c1c(NC(=S)Nc2cc([N+](=O)[O-])ccc2OC)sc2c1CCCCC2	-2.2	·	-4.5	·	i	·	·
COc1ccc(/C(C)=N/N=C(N)N)c(O)c1	-2.1	-1.5	-10.4	-4.2	i	·	·
N#CCC(=O)Nc1ccc(C(=O)OCC(=O)Nc2cccc(C(F)(F)F)c2)cc1	-3.5	34.8*	-42.8	-6.1	i	-4.8	2.5
COc1ccc(Br)cc1CNc1ccc(O)cc1	43.5	30.6*	-1.8	1.1	i	-0.4	3.0
COCc1cc(N2CCNC[C@H]2C)ccc1N1CCN(Cc2ccccc2)[C@H](C)C1	·	6.6	·	·	·	·	·
CCC(=O)NC(=S)NNC(=O)c1ccc(OC)cc1	13.7	20.1*	-4.0	-17.3	i	-3.3	6.0
CCOC(=O)N1CCc2cc(OC)c(OC)c3c2c1cc1cc(OC)c(OC)cc13	·	26.5*	·	-30.4	·	-3.2	1.7
CCNC(=S)N/N=C(\C)c1cc2ccccc2o1	7.4	-1.6	-9.6	12.8	i	·	·
COc1cccc(C(=O)N[C@@H](Cc2cccnc2)C(=O)N2CCC[C@H]2C(=O)NCc2ccccc2)c1	·	3.9	·	·	·	·	·
Cn1c(=O)c(C(=O)NNC(=O)c2cccc(Cl)c2)c(O)c2ccccc21	21.0	22.2*	·	-5.7	i	-3.5	14.8
COc1ccc(C[C@](C)(N)C(=O)O)cc1OC	·	5.3	·	-1.8	·	·	·
O=C(N/N=C/c1ccc(-c2ccccc2[N+](=O)[O-])o1)c1cncc(Br)c1	10.2	4.5	-4.8	18.8	i	·	·
